# Source: ChEMBL document CHEMBL1131609, “Syntheses and structure-activity relationships of novel retinoid X receptor agonists” (J Med Chem, 1998)
# Activity calls are given as the source filed them. No cut-off for these calls is given here.
# Tests used:
# [1] = biological target: T1, Retinoic acid receptor beta (Homo sapiens) (UniProt P10826); test: Relative EC30 for human RAR-beta receptor as EC30(compound) divided by EC30(ATRA)
# T1 sequence (whole entry): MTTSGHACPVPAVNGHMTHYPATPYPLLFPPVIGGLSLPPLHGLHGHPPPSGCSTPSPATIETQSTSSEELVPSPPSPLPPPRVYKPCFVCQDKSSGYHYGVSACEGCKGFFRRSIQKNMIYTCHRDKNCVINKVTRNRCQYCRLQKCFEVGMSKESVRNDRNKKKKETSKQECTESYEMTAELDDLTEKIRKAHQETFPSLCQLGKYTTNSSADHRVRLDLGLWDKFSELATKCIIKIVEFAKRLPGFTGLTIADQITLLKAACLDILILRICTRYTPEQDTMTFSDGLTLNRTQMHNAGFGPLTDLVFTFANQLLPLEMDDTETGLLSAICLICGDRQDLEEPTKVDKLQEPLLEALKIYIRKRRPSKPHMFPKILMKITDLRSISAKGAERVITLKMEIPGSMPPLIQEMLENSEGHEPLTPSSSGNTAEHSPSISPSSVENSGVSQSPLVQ
# [2] = biological target: T2, Retinoic acid receptor gamma (Homo sapiens) (UniProt P13631); test: Percent maximal induction of human RAR-gamma receptor relative to ATRA; Inactive; format: functional
# T2 sequence (whole entry): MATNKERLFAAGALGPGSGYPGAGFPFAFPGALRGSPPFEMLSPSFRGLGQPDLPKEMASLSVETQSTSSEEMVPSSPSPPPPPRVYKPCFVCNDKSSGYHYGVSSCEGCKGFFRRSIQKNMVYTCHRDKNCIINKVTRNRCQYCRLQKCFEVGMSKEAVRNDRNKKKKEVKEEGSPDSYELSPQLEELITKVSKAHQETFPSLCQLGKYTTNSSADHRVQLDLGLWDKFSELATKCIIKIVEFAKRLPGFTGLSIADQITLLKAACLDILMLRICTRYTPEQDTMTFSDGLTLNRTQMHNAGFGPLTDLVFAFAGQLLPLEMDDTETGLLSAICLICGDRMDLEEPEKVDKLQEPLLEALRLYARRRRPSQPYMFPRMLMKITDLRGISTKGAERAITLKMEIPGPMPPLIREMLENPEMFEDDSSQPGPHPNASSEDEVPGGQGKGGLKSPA
# [3] = biological target: T3, Retinoic acid receptor alpha (Homo sapiens) (UniProt P10276); test: Percent maximal induction of human RAR-alpha receptor relative to ATRA; Inactive; format: functional
# T3 sequence (whole entry): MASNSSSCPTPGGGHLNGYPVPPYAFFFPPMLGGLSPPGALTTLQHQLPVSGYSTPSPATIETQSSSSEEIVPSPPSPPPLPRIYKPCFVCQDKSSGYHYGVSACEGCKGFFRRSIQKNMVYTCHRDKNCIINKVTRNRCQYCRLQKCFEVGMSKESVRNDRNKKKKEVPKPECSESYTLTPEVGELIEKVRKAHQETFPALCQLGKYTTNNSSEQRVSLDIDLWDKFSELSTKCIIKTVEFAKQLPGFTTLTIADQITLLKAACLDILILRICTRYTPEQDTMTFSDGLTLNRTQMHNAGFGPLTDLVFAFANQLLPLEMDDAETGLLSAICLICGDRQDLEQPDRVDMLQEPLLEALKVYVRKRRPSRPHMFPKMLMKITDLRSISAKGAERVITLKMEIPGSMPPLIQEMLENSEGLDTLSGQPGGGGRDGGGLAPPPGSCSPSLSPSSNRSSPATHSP
# [4] = biological target: T2, Retinoic acid receptor gamma (Homo sapiens); test: Relative IC50 for human RAR-gamma receptor as IC50(compound) divided by IC50(ATRA)
# Summary of the method: (§1)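 Competitive binding used nuclear extracts of BHK clones stably expressing human RAR-α, β or γ, selected in 250 nM methotrexate. Extracts were incubated with [³H]-ATRA (added as 10 nM solution) and unlabeled compound for 16 h at 4 °C. Free ligand was removed with charcoal/dextran, and the supernatant was counted. Nonspecific binding was taken as binding with 1000-fold excess unlabeled ligand. IC50 from logarithmic plots was divided by the IC50 of ATRA.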
# [5] = biological target: T1, Retinoic acid receptor beta (Homo sapiens); test: Relative IC50 for human RAR-beta receptor IC50(compound) divided by IC50(ATRA); summary of the method: as §1
# [6] = biological target: T3, Retinoic acid receptor alpha (Homo sapiens); test: Relative IC50 for human RAR-alpha receptor as IC50(compound) divided by IC50(ATRA); summary of the method: as §1
# [7] = biological target: T3, Retinoic acid receptor alpha (Homo sapiens); test: Relative EC30 for human RAR-alpha receptor as EC30(compound) divided by EC30(ATRA); Inactive
# [8] = biological target: T2, Retinoic acid receptor gamma (Homo sapiens); test: Relative EC30 for human RAR-gamma receptor as EC30(compound) divided by EC30(ATRA); inactive
# [9] = biological target: T1, Retinoic acid receptor beta (Homo sapiens); test: Relative EC30 for human RAR-beta receptor as EC30(compound) divided EC30(ATRA); Inactive
# [10] = biological target: T2, Retinoic acid receptor gamma (Homo sapiens); test: Relative EC30 for human RAR-gamma receptor as EC30(compound) divided by EC30(ATRA); Inactive
# [11] = biological target: T1, Retinoic acid receptor beta (Homo sapiens); test: Percent maximal induction of human RAR-beta receptor relative to ATRA; Inactive; format: functional
Relative EC30 [1],Efficacy [2],Efficacy [3],Relative IC50 [4],Relative IC50 [5],Relative IC50 [6],Relative EC30 [7],Relative EC30 [8],Relative EC30 [9],Relative EC30 [10],Efficacy [11],Structure (SMILES)
1600,inactive,inactive,,,,,,,,,CC\C(=C(F)/C=C/C(C)=C/C(=O)O)c1ccc2c(c1)CCCN2C(C)C
,,,187,432,372,,,,,,CC(/C=C/C=C(\C)c1ccc2c(c1)CCCN2C(C)C)=C\C(=O)O
,inactive,inactive,,,,inactive,inactive,,,,CCC\C(=C(F)/C=C/C(C)=C/C(=O)O)c1ccc2c(c1)CCCN2C(C)C
,inactive,inactive,,,,inactive,,inactive,inactive,inactive,CCCC\C(=C(F)/C=C/C(C)=C/C(=O)O)c1ccc2c(c1)CCCN2C(C)C
